From PubChem BioAssay
Hits are enriched below; roughly 1.2% of the tested compounds scored in any of these assays.
CAL PDZ FP-1 – inhibitors of human CAL PDZ peptide binding | Q9HD26 | actives 0.92% (n = 300,000) | inhibition, % at 24.9 µM | purified CAL PDZ, TMR-peptide fluorescence polarization, 1 h;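 active means mean inhibition of at least 30% with at least half of replicates also reaching 30%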;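 further: 0% = DMSO neutral control and 100% = excess unlabeled competitor peptide PRC23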
CAL PDZ FP-2 – blocks peptide binding to human CAL PDZ domain; actives 0.02% (n = 330,000); inhibition, % at 20 µM; Q9HD26; AID 504414; purified CAL PDZ, TMR-peptide fluorescence polarization, 1 h;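 active means highest replicate inhibition of at least 40%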;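 further: plate controls were DMSO neutral control wells for no effect and unlabeled competitor peptide control wells for full effect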
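Control set: unlabelled peptide and DMSO controls / Material: purified CerCALP PDZ construct / Timing: 1 h incubation at room temperature before polarization reading / Doses: 20 µM, one dose / Detection: fluorescence polarization (mP)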
ARNT TACC3 PPI – ARNT/TACC3 interaction disruption; Q9Y6A5; AlphaScreen His-ARNT PAS-B/GST-TACC3 binding, luminescence; TACC3 fragment carries E629A point mutation; inhibition, % at 9.99 µM; actives 0.66% (n = 390,000); AID 623870;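 active means mean inhibition of replicates at least 50% and at least half of replicates each reaching 50%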;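 further: 0% = complete ARNT plus TACC3 wells and 100% = ARNT alone without TACC3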
Starred values were filed as active, the others as inactive; / = not tested or not shown; + = active, no number.

SMILES	CAL PDZ FP-1	CAL PDZ FP-2	ARNT TACC3 PPI
NC(=S)N/N=C/c1ccccc1OC(=O)/C=C/c1ccccc1	/	-0.5	34.4*
CCC(=O)N1[C@@H]2c3ccc(-c4ccccc4)c(=O)n3C[C@@H]2[C@@H](CO)[C@@H]1C(=O)N1CCCCC1	/	/	-9.4
C[C@@H]1CCCCO[C@@H](CN(C)Cc2ccc(C(=O)O)cc2)[C@@H](C)CN([C@H](C)CO)C(=O)c2cc(NC(=O)c3ccncc3)ccc2O1	/	/	3.9
CC1CCCN(S(=O)(=O)c2ccc(C(=O)Nc3nnc(-c4ccco4)o3)cc2)C1 (stereo not drawn)	-3.3	-1.4	36.3
NC(=O)NC(CC(=O)NNC(=O)c1ccccn1)c1ccccc1Cl (stereo not drawn)	108.9*	0.6	31.3
O=C(C[C@@H]1C=C[C@@H](NC(=O)C2CC2)[C@H](CO)O1)Nc1nccs1	/	/	10.5
O=C(Nc1ccc(CSc2ccccc2)cc1)c1ccco1	63.3*	-3.6	-7.3
O=C(C[C@@H]1C[C@@H]2c3cc(NS(=O)(=O)c4ccc(F)cc4)ccc3O[C@@H]2[C@H](CO)O1)NCc1cccc(F)c1	/	/	2.3
COc1ccc(-c2ccc(C(c3c(C)[nH][nH]c3=O)c3c(C)[nH][nH]c3=O)o2)c([N+](=O)[O-])c1	4.8	0.3	4.2
O=C(CNC(=O)C1COc2ccccc2O1)N/N=C\c1cccc(O)c1 (stereo not drawn)	-4.2	0.4	-4.7
COc1ccc(OC(=O)c2cc(S(=O)(=O)N3CCCC3)ccc2Cl)cc1	-0.4	-0.2	-2.8
C[C@@H]1CN([C@H](C)CO)C(=O)CCCn2cc(nn2)CO[C@H]1CN(C)Cc1ccc2c(c1)OCCN2C	/	/	-6.9
CCOc1ccc2nc(N(CCN(CC)CC)C(=O)/C=C/c3cccs3)sc2c1	31.0*	-1.2	-3.1
C=CCN(c1ccccc1OC)S(=O)(=O)c1cccc(C(=O)NC2=NCCS2)c1	-10.1	-0.9	2.6
C[C@@H]1CCCCO[C@@H](CN(C)C)[C@H](C)CN([C@@H](C)CO)C(=O)c2cc(NC(=O)Nc3ccc4c(c3)OCO4)ccc2O1	/	/	6.8
CN(C)C(=O)C[C@@H]1CC[C@@H]2[C@@H](COc3ccc(NC(=O)C4CCOCC4)cc3C(=O)N2C)O1	/	/	0.0
CC(=O)N(c1cccc(C)c1)S(=O)(=O)c1ccc(Cl)cc1	/	0.3	-3.3
CC(C)CC#Cc1ccc2c(c1)O[C@H](CN(C)C(=O)c1cnccn1)[C@@H](C)CN([C@@H](C)CO)S2(=O)=O	/	/	1.4
CC(C)NC(=O)NC(=O)COC(=O)c1ccccc1Oc1ccccc1	76.0*	/	-0.7
O=C1CN(C(=O)COc2ccccc2Cl)c2ccccc2N1	44.7*	-0.5	-5.1
Cc1ccc(NC(=O)C2CC(=O)N(CCc3ccccc3)C2)cc1Cl (stereo not drawn)	80.1*	-2.7	-2.8
Nc1nc(C(F)(F)F)cc(=O)[nH]1	/	-0.3	0.1
CC(C)(C)C1=Nn2c(nnc2-c2ccccn2)SC1	-2.0	-2.6	72.3*
COc1cccc(S(=O)(=O)N2CCCCN3[C@H](CO)[C@H](c4ccc(-c5ccccc5)cc4)[C@@H]3C2)c1	/	/	24.6
COCC#Cc1ccc2c(c1)O[C@H](CN(C)C)[C@H](C)CN([C@H](C)CO)S2(=O)=O	/	/	-6.1
SMILES	CAL PDZ FP-1	CAL PDZ FP-2	ARNT TACC3 PPI
NNc1nc(-c2ccccc2)c2ccccc2n1	-2.1	-4.0	24.9
CCN1CCN(C(CNS(=O)(=O)c2ccc(Cl)cc2)c2cccnc2)CC1 (stereo not drawn)	-4.2	-0.4	-4.4
COc1cc(OC)cc(C(=O)Nn2cc(C(=O)Nc3ccccc3F)c3ccccc3c2=O)c1	4.2	-1.0	/
CCOc1cc(/C=N/NC(=O)c2cccnc2)ccc1O	-1.8	-2.4	8.4
Cc1ccc(NNC(=O)c2cc(C(C)(C)C)nn2Cc2ccccc2)cc1	-7.7	-0.4	-2.2
C[C@@H]1CN([C@H](C)CO)C(=O)c2cc(NC(=O)Cc3ccccc3)ccc2O[C@H]1CN(C)Cc1ccc(C(=O)O)cc1	/	/	-24.0
CC1CCN(C(=O)c2ccc(S(=O)(=O)N3CCCCCC3)cc2)CC1	-2.7	1.1	/
C=CCn1c(NCCOC)nc2c1c(=O)n(C)c(=O)n2C	43.8*	0.5	-4.5
CCOc1cccc2c1OC1(C)CC2NC(=O)N1c1cccc(Cl)c1 (stereo not drawn)	92.8*	/	-9.7
O=C1NC2(CCCCCC2)C(=O)N1Cc1ccccc1Br	48.0*	-0.5	-2.7
C[C@@H](NC(=O)C[C@@H]1C[C@@H]2c3cc(NC(=O)c4cccnc4)ccc3O[C@@H]2[C@@H](CO)O1)c1ccccc1	/	/	24.1
CN(C)C(=O)C[C@H]1CC[C@@H]2[C@H](COC[C@H](O)CN2C(=O)C2CC2)O1	/	/	-2.2
CC(C)(C)NC(=O)CSc1nnc(-c2c[nH]c3ccccc23)o1	-4.4	-2.0	-9.7
COC(=O)[C@H](Cc1ccccc1)NC(=O)NC(C)CCc1ccccc1 (stereo partly drawn)	42.0*	/	3.9
C[C@H](CO)N1C[C@H](C)[C@H](CN(C)C(=O)Nc2ccccc2)Oc2ncc(-c3cccnc3)cc2C1=O	/	/	33.2
O=C(Nc1ccc2c(c1)OCO2)N[C@@H]1CC[C@@H](CCNC(=O)C2CC2)O[C@@H]1CO	/	/	-11.7
CNC[C@@H]1Oc2ccc(N(C)C)cc2CC(=O)N([C@@H](C)CO)C[C@H]1C	/	/	-2.0
O=C(N/N=C/c1ccco1)c1cc(-c2ccc(Br)s2)[nH]n1	-4.4	-3.2	-0.9
CCOc1ccccc1-n1c(SCC(N)=O)nnc1-c1ccc(O)cc1	8.8	-0.9	53.9*
Cn1cc([N+](=O)[O-])c(C(=O)N(Cc2ccccc2)Cc2ccccc2)n1	1.4	0.3	3.4
Cc1ccccc1CC(=O)NC1CCCc2ccccc21 (stereo not drawn)	-3.2	2.3	-4.8
O=C(CCS(=O)(=O)c1ccc(F)cc1)Nc1nnc(-c2ccc(F)cc2)o1	1.1	-1.9	8.2
Cn1c(NCc2cccnc2)nc2c1c(=O)n(Cc1ccccc1F)c(=O)n2C	+	5.9	-0.6
Cc1nn(CCOc2cccc(Br)c2)c(C)c1[N+](=O)[O-]	58.7*	-1.4	-5.5
CCOc1ccc2nc(SCC(=O)c3ccc(O)cc3O)sc2c1	36.1*	/	-7.0
CN1CCN(C(=O)C[C@H]2C[C@@H]3c4cc(NC(=O)c5cccnc5)ccc4O[C@@H]3[C@@H](CO)O2)CC1	/	/	6.5
C[C@@H](NC(=O)[C@@H]1[C@@H](CO)[C@@H]2Cn3c(ccc(-c4ccncc4)c3=O)[C@@H]2N1C)c1ccccc1	/	/	-0.4
CCCC(=O)Nc1ccc2c(c1)OC[C@H](C)N(C(=O)CC)C[C@@H](C)[C@H](OC)CN(C)C2=O	/	/	-2.4
O=C1CCN(Cc2ccccc2)C=C1c1ccc(Cl)cc1	-2.2	1.1	1.1
CC(C)NC(=O)Nc1ccc2c(c1)C(=O)N([C@@H](C)CO)C[C@H](C)[C@@H](CN(C)C(=O)Nc1ccc(F)cc1)OCCCC[C@@H](C)O2	/	/	-12.5
